# Only a selection was taken, and hits are over-represented in it overall.
# CHOP inhibitor – inhibitors of CHOP promoter induction, primary screen, cell-based, unfolded protein response, luciferase reporter; CHO-K1 CHOP-promoter luciferase, tunicamycin-induced, 15-18 h; inhibition, % at 10 µM; 220,000 compounds, 3.8% hits;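 active = compounds that reduced the stress-induced luciferase reporter signal by more than about 70% of percent inhibition, limit read from the data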;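 note: 0% = tunicamycin plus vehicle and 100% = wells without tunicamycin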
# UPR CHOP act – activators of apoptotic CHOP UPR arm, primary screen, cell-based, CHO-CHOP luciferase reporter, luminescence, uHTS; UPR activation; percent of tunicamycin response over DMSO baseline; activation, % at 10 µM; 330,000 compounds, 0.34% hits;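 active = at 10 µM dose, activation of 40% or more, normalized to positive control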;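 note: 100% = tunicamycin at 10 µg/mL and 0% = DMSO alone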
#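 Evaluation: % reporter activation, DMSO baseline versus tunicamycin full activation; System: CHO-CHOP luciferase reporter cell line; Input: 500 cells/well; Incubation: 6 h compound treatment, 37 °C; Measured by: Steady-Glo luciferase luminescence; Dosing: one dose, 10 µM in 0.5% DMSO; Buffer or medium: F12 medium, 10% FBS; Benchmarks: positive tunicamycin 10 µg/mL, negative DMSO alone.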
# XBP1 UPR activ – activators of adaptive XBP1 UPR arm, primary screen, cell-based, CHO-XBP1 luciferase reporter, luminescence, uHTS; activation, % at 20 µM; AID 463104, 2010; IRE1-XBP1 UPR activation; percent of tunicamycin response, DMSO as zero; 330,000 compounds, 0.33% hits;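 active = versus positive control, 20 µM dose yields 30% or more activation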;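 note: 100% = tunicamycin at 10 µg/mL and 0% = DMSO only wells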
#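 Material: CHO-XBP1 cells stably carrying IRE1-XBP1-driven luciferase reporter / Amount: 1000 cells per well / Compound: 20 µM, 1% DMSO / Times: 6 h treatment, 37 °C / Detection: luciferase luminescence / Measure: % activation of reporter signal versus tunicamycin and DMSO controls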
# V-ATPase pH – regulators of yeast V-ATPase proton pumping, primary screen, pHLuorin cytosolic pH fluorescence. S. cerevisiae. 350,000 compounds, 0.37% hits. response, % at 10 µM; in the data active = response mostly above about 7.3%, no sharp cut-off; inactive = mostly below about 5.4%; note: actives read high
# TbMetRS inhib – T. brucei MetRS inhibitors, primary screen, biochemical, luminescence | methionyl-tRNA synthetase (Trypanosoma brucei brucei) | purified T. brucei MetRS, ATP depletion, Kinase-Glo luminescence | 360,000 compounds, 0.4% hits | AID 624268, 2012 | inhibition, % at 11.9 µM;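 active = inhibition above a per-plate cutoff of the control wells' mean inhibition plus 3 SD, cut at about 5.5% in these data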;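 note: 0% = DMSO wells median and 100% = median of wells with control inhibitor compound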
#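 Material: T. brucei methionyl-tRNA synthetase, purified; reagent: substrates ATP, L-methionine and bulk Escherichia coli tRNA; dosing: 11.9 µM single point; timing: 15 min plus 2 h at 25 °C; detection: luminescence of leftover ATP; evaluation: % inhibition; control set: DMSO-only wells as low control; replicates: singlicate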
# CHOP confirm – retest of CHOP induction inhibitors, confirmation, cell-based. shares compounds with CHOP inhibitor. CHO-CHOP promoter luciferase reporter, tunicamycin-induced, luminescence. inhibition, % at 10 µM. 2,100 compounds, 45% hits;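 active = mean of three repeat readings of reporter signal inhibition above a set limit, cut at about 70% in these data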;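 note: 0% = tunicamycin plus vehicle and 100% = wells lacking tunicamycin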
# UPR CHOP confirm – activators of apoptotic CHOP UPR arm, confirmation, cell-based, CHO-CHOP luciferase reporter, single concentration; 1,000 compounds, 64% hits; shares compounds with UPR CHOP act; AID 463112, 2010; activation, % at 10 µM; CHO-CHOP cells, CHOP-luciferase reporter luminescence; percent of tunicamycin response, DMSO as zero; in the data active = activation above about 33%;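 note: 0% = DMSO wells and 100% = tunicamycin 10 µg/mL wells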
# UPR XBP1 confirm – IRE1-XBP1 UPR arm activators, confirmation, cell-based, CHO-XBP1 luciferase reporter, luminescence, single concentration; shares compounds with XBP1 UPR activ; activation, % at 20 µM; 1,000 compounds, 63% hits;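 active = reporter signal at least 30% of the positive control's activation in two or more of four replicate wells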;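 note: plate controls were DMSO negative control for no effect and tunicamycin 10 µg/mL positive control for full effect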
# * marks the source's active call; other numbers are inactive results; x = no result given.
SMILES,CHOP inhibitor,UPR CHOP act,XBP1 UPR activ,V-ATPase pH,TbMetRS inhib,CHOP confirm,UPR XBP1 confirm,others
CC(=O)Nc1cccc(/C(C)=N/NC(=O)c2cccc(S(=O)(=O)N3CCCC3)c2)c1,x,x,x,2,0,x,x,
Nc1nc(SCc2ccc(Cl)cc2Cl)nc2nc3c(cc12)CCCC3,103*,3,59*,128*,1,-38,133*,
Cc1ccc(N=Cc2c(O)n(-c3ccc4c(c3)OCO4)c(=O)c3ccccc23)cc1,102*,8,35*,3,-1,-145,27*,
O=C(C(=O)N1CCN(c2ccc(F)cc2)CC1)c1cn(CC(=O)N2CCOCC2)c2ccccc12,x,1,-5,2,0,x,x,
C[C@H](Cc1ccc(O)c(O)c1)[C@@H](C)Cc1ccc(O)c(O)c1,-7,x,x,x,x,x,x,
COc1ccc(C2=NN(C(=O)c3ccco3)C(c3ccco3)C2)cc1OC (stereo not drawn),x,6,13,3,-1,x,x,
Cc1ccc(S(=O)(=O)N2C[C@H]3C(=O)C[C@@H](c4cccc(Cl)c4)N(S(=O)(=O)c4ccc(C)cc4)[C@H]3C[C@H]2c2ccc(Cl)cc2)cc1,x,x,x,1,1,x,x,
O=C(C[C@H]1C[C@H](C(=O)N2CCCCC2)[C@@]2(CCc3ccccc3)c3[nH]c4ccc(Cl)cc4c3CCN2C1=O)NCCCn1ccnc1,x,9,9,0,-1,x,x,
COc1ccc(-c2cc(C(F)(F)F)nc(SCC(=O)Nc3ccc4c(c3)OCO4)n2)cc1,99*,0,55*,-4,1,66,0,
CCNC(=O)c1c(NC(=O)c2cc(-c3cc(C)ccc3O)n[nH]2)sc2c1CCCC2,101*,8,42*,2,-1,106*,75*,
O=[N+]([O-])c1ccc(-c2nn(-c3ccccc3)cc2/C=N/n2c(-c3cccs3)n[nH]c2=S)cc1,102*,14,41*,-3,0,101*,29,
C=CCn1c(O)c(/C=C2\C=NN=C2c2ccccc2)sc1=S,9,0,2,0,1,x,x,
COC(=O)c1cc(Cl)c(NC(=O)c2cc3ccccc3o2)cc1OC,-37,2,-3,1,0,x,x,
CCCCNC(=O)c1ccc(Cn2c(=S)[nH]c3c([nH]c4ccc(OC)cc43)c2=O)cc1,105*,2,41*,0,0,16,64*,
COc1ccc(CNC(=O)c2csc(Cc3ccc(OC)cc3)n2)cc1,46,0,1,-2,-1,x,x,
COc1cc(-n2c(N)c(C(=O)NCc3ccco3)c3nc4ccccc4nc32)cc(OC)c1OC,23,3,0,-2,-1,x,x,
N=c1n(CC(=O)c2ccc([N+](=O)[O-])cc2)c2ccccc2n1Cc1ccc(Cl)cc1,105*,35,165*,-2,0,122*,59*,
C=CCn1c(O)c(C2=c3ccccc3=NC2=O)sc1=Nc1ccc(O)cc1,104*,0,34*,6,0,38,32*,
Cc1nc2ccccc2c2oc(C(=O)N3CCC(C)CC3)cc12,x,4,1,-2,-1,x,x,
Cc1ccc(C2=NN=C(NC(=O)CSc3nncn3C)SC2)cc1,18,-1,-2,3,0,x,x,
CCN(CC)c1ccc2cc(-c3nc4ccccc4[nH]3)c(=O)oc2c1,100*,22,45*,-10,-1,41,21,
CCCn1c(SCc2nc3sc(C)c(C)c3c(=O)[nH]2)nc2ccccc2c1=O,106*,-2,78*,5,-1,24,180*,
